SIAE primary: blocks human sialic acid acetylesterase; Q9HAT2; hit rate 0.69% among 370,000; SIAE FP-Rh probe binding, fluorescence polarization; inhibition, % at 9.66 µM;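 active means inhibition above a cutoff: mean of compounds within the control limits plus 3 SD of those, cut at about 17% in these data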
ABHD4 inh: inhibitors of mouse ABHD4; Q8VD66; purified mABHD4, FP-Rh probe fluorescence polarization; inhibition, % at 8.92 µM; hit rate 0.54% among 370,000;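 active means inhibition exceeding the mean over every tested compound plus 3 SD, cut at about 30% in these data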
Target sequence (Q8VD66 whole entry, looked up): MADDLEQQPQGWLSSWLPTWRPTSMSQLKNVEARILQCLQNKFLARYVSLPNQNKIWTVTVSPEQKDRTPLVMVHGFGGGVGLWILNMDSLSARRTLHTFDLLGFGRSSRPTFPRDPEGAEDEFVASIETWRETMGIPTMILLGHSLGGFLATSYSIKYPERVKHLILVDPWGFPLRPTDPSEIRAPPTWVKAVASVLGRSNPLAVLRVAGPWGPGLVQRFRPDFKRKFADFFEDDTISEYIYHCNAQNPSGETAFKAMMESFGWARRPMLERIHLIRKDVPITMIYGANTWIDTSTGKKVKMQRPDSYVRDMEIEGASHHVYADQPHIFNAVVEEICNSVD
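Doses – 8.92 µM, single dose · Material – wild-type mouse ABHD4 protein · Replication – single well per compound (singlicate) · Measure – percent inhibition of probe binding, normalized to plate controls · Schedule – 45 min compound pre-incubation plus 60 min probe step, 25 °C · Detection – fluorescence polarization with parallel and perpendicular emission, 525/598 nm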
rCAG binder: r(CAG) repeat RNA binding; inhibition, % at 3 µM; hit rate 1.3% among 370,000; TO-PRO-1 dye displacement fluorescence;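 active means inhibition above the plate cutoff, the mean of all test compounds on that plate plus 3 SD, cut at about 35% in these data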;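 further: higher means more dye released from RNA so lower well fluorescence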
HTRA1 inh: inhibitors of human serine peptidase HTRA1; hit rate 0.5% among 340,000; Q92743; recombinant HTRA1, FP-rhodamine activity-based probe, fluorescence polarization; inhibition, % at 5.96 µM; in the data active means inhibition above about 36%
PRMT1 FP inh: inhibitors of human PRMT1; Q99873; recombinant PRMT1, activity-based probe fluorescence polarization; inhibition, % at 2.79 µM; hit rate 1.3% among 370,000;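 active means inhibition above about 21% made by adding two undisclosed values, limit read from the data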
Target sequence (Q99873 whole entry, looked up): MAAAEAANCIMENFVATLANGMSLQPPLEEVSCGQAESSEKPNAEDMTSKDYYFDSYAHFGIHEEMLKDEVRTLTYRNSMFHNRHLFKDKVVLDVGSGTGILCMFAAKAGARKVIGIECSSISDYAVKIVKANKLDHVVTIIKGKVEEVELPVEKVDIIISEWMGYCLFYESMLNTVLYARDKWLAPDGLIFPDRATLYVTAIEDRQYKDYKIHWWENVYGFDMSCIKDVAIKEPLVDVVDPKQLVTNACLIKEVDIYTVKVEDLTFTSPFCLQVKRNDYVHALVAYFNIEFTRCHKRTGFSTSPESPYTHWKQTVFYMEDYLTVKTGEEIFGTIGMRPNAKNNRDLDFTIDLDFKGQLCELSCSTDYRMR
rCAG binder conf: r(CAG) RNA repeat binding, confirmation; shares compounds with rCAG binder; TO-PRO-1 dye displacement fluorescence; inhibition, % at 3 µM; AID 652065; hit rate 70% among 4,300;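 active means inhibition above a per-plate cutoff, the mean inhibition of sample wells plus 3 SD, cut at about 35% in these data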;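 further: loss of TO-PRO-1 fluorescence as compound displaces dye from 1x1 AA loop RNA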
dCAG dye counter: disrupts DNA CAG TO-PRO-1 complex, flagging rCAG hits. shares compounds with rCAG binder. AID 652068. inhibition, % at 3 µM. hit rate 94% among 4,300. d(CAG) DNA oligo TO-PRO-1 dye displacement, fluorescence;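 active means inhibition above its plate's cutoff, the mean test-well inhibition plus 3 SD, cut at about 4.8% in these data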;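 further: hits displace the dye from DNA and so lower well fluorescence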
Each line names hits and unclear results; the compound was inactive in the other large screens (follow-up assays come after a bar, where shown). Compounds with a hit are over-represented: about 3.3% of the library has one in this group of screens.

COc1ccc(/C=C2/SC(=S)N(NS(=O)(=O)c3ccc(C)cc3)C2=O)cc1	rCAG binder 84 | rCAG binder conf 84 | dCAG dye counter 47
Cc1cccc(S(=O)(=O)NC(=O)C2(C)CCN2C(=O)c2ccccc2CCc2ccccc2)c1 (stereo unspecified)	rCAG binder 39 (no result: HTRA1 inh) | rCAG binder conf 45 | dCAG dye counter 11
CN1CCN(c2nc(-c3ccccn3)nc3ccccc23)CC1	none
S=C(NCC1CCCO1)Nc1ccc(Cl)cc1 (stereo unspecified)	none
Cc1cc(OC[C@@H](O)CN2CCC(C(O)(c3ccccc3)c3ccccc3)CC2)ccc1Br	none (no result: HTRA1 inh)
O=C(N/N=C/c1ccccc1C(=O)O)c1cccc(S(=O)(=O)Nc2cc(Cl)ccc2Cl)c1	rCAG binder 49 | rCAG binder conf inactive | dCAG dye counter 6.8
COc1cccc(OCC(=O)Nc2cc(NC(=O)COc3cccc(OC)c3)cc(C(=O)O)c2)c1	rCAG binder 55 | rCAG binder conf 53 | dCAG dye counter 18
O=c1ccc(=O)n(CCc2ccccn2)[nH]1	none
CC(C)(C)c1ccc(OCC(=O)NNC(=S)NC(=O)c2ccccc2[N+](=O)[O-])c(Br)c1	rCAG binder 77.9 | rCAG binder conf 85.2 | dCAG dye counter 54.9
O=c1cc(-c2ccccc2Cl)oc2c([N+](=O)[O-])c(O)cc(O)c12	rCAG binder 51 | rCAG binder conf 35 | dCAG dye counter 12
C[C@@H]1COC(=O)[C@@H](CC(=O)OC(C)(C)C)C/C=C\C[C@H](CC(=O)NCCO)C(=O)N1	none
COc1cccc(C(=O)Nc2nnc(S(=O)(=O)N(C)Cc3ccc(F)cc3)s2)c1	rCAG binder 70 | rCAG binder conf 65 | dCAG dye counter 25
C=CCN(CC#Cc1ccccc1)Cc1ccc(OC)cc1OC	none (no result: HTRA1 inh)
Cc1ccc(O)c(/C=N/NC(=O)Cc2ccc(Cl)cc2)c1	none
Cc1ccccc1NS(=O)(=O)c1ccc(F)cc1	none
CN(C)c1ccc(Cl)c(NC(N)=S)c1	none
O=C1/C(=C\c2ccco2)SC(=S)N1c1ccc(O)cc1	none
Cc1cccc(C)c1NC(=O)C(c1ccccc1OC(F)(F)F)N1CCN(c2ccc(F)cc2)CC1 (stereo unspecified)	none (no result: HTRA1 inh)
Cc1nc2ccc(NC(=O)c3ccccc3)cc2s1	none
CN1CCCCC(NC(=O)c2ccc3ccccc3c2)C1=O (stereo unspecified)	none (no result: HTRA1 inh)
COC(=O)[C@]12CCCCC=C1N(Cc1ccc(OC)cc1)C(=O)[C@@H]2CC(=O)N1CCN(C(=O)C2CC2)CC1	none (no result: HTRA1 inh)
Cc1ccc(S(=O)(=O)N2[C@@H](c3cccc(Cl)c3)C(C(=O)O)=CC[C@H]2c2ccc(C(C)C)cc2)cc1	rCAG binder 85 | rCAG binder conf 80 | dCAG dye counter 45
CCCN(CC(=O)Nc1ccccc1C)C(=O)CCCOc1ccc(Br)cc1	none
Cc1c(CCC(=O)O)c(=O)oc2cc3occ(-c4ccc(F)cc4)c3cc12	rCAG binder 47 | rCAG binder conf 44 | dCAG dye counter 12
Cc1ccc(C)c(S(=O)(=O)C(C#N)c2nc3ccccc3nc2N2CC(C)OC(C)C2)c1 (stereo unspecified)	rCAG binder 38 | rCAG binder conf 75 | dCAG dye counter 41
O=C(O)c1ccccc1NC(=O)c1cc(-c2ccccc2)nc2ccccc12	rCAG binder 56 | rCAG binder conf 62 | dCAG dye counter 22
Cc1ccc(S(=O)(=O)N2[C@@H](c3ccc(Cl)cc3)C(C(=O)O)=CC[C@H]2c2ccc(Cl)cc2)cc1	rCAG binder 82 | rCAG binder conf 84 | dCAG dye counter 53
N#Cc1c(-c2ccccc2)nc(SCc2cccc(Cl)c2)[nH]c1=O	rCAG binder 82 | rCAG binder conf 76 | dCAG dye counter 43
C=C/C(C)=C/C[C@H]1C(=C)CCC2[C@](C)(C(=O)O)CCC[C@@]21C (stereo partly specified)	none (no result: SIAE primary, ABHD4 inh, rCAG binder, PRMT1 FP inh)
CCn1c(-c2ccc(C)cc2)n[nH]c1=S	none
Cc1ccc([C@@H]2CC=C(C(=O)O)[C@H](c3ccc(Cl)cc3)N2S(=O)(=O)c2ccc(C)cc2)cc1	rCAG binder 84 | rCAG binder conf 78 | dCAG dye counter 45
O=C1CSc2ccc(C(=O)N3CCCC(C(=O)N4CCCC4)C3)cc2N1 (stereo unspecified)	none (no result: HTRA1 inh)
CCOc1ccc(N(CC(=O)NC2CCCC2)C(=O)Cn2nnc(-c3ccc(C)o3)n2)cc1	none
CCCOc1ccc(C(=O)NNC(=S)NC(=O)c2ccccc2[N+](=O)[O-])cc1	rCAG binder 35.8 | rCAG binder conf inactive | dCAG dye counter 7.0
O=C(c1ccco1)N1CCCC(Nc2ccc3c(c2)OCCO3)C1 (stereo unspecified)	none
NC(=O)COc1ccccc1/C=C1/SC(=O)N(CC(=O)N2CCc3ccccc3C2)C1=O	none
CC(=O)c1ccc(NC(=O)C(C)OC(=O)c2ccc(NS(=O)(=O)c3ccc(F)c(F)c3)cc2)cc1 (stereo unspecified)	rCAG binder 53 | rCAG binder conf 43 | dCAG dye counter 17
Cc1ccc(C(=O)Nc2ccccc2C(=O)O)cc1S(=O)(=O)Nc1ccccc1	rCAG binder 67 | rCAG binder conf 46 | dCAG dye counter 15
COC(=O)c1cc2c(c3c4cc(OC)ccc4n(S(=O)(=O)c4cccc(C)c4)c13)C(=O)N(Cc1ccc(N(C)C)cc1)C2	none (no result: HTRA1 inh)
S=c1[nH]nc(-c2ccco2)n1/N=C/c1ccc(Cl)cc1Cl	rCAG binder 35, PRMT1 FP inh 22 | rCAG binder conf 64 | dCAG dye counter 19
CC1(C)CC(=O)C2=C(C1)NC1=C(C(=O)c3ccccc31)C2c1cccnc1 (stereo unspecified)	none
CC(=O)C1=C(C)NC(SCC(=O)c2ccc(Cl)cc2)=C(C#N)C1CC(C)C (stereo unspecified)	none
O=C(Nc1cccc(Cl)c1)Nc1nnc(-c2ccncc2)s1	rCAG binder 66 | rCAG binder conf 45 | dCAG dye counter 22
Cc1ccc(S(=O)(=O)N2[C@@H](c3ccccc3)C(C(=O)O)=CC[C@H]2c2ccc(Cl)c(Cl)c2)cc1	rCAG binder 61 | rCAG binder conf 81 | dCAG dye counter 48
CCOC(=O)Cc1cc(=O)n2[nH]c(-c3ccccc3)c(-c3ccccc3)c2n1	rCAG binder 40 | rCAG binder conf 43 | dCAG dye counter 15

Screening results as filed in PubChem BioAssay.
